# Measurements taken from ChEMBL document CHEMBL1125548, “Synthesis and pharmacological studies of N-substituted 6-[(2-aminoethyl)amino]-1,3-dimethyl-2,4(1H,3H)-pyrimidinediones, novel class III antiarrhythmic agents” (1992).
# Key:
# Canis familiaris [1] = test: The percentage change of the duration of action potential at 75% repolarization was measured before and after the administration at 1.0 ug/mL; format: functional, Canis lupus familiaris
# In short: (§1)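 Canine right-ventricular Purkinje fibers (mongrel dogs 7–11 kg, thiopental-anesthetized) superfused with Tyrode's (pH 7.5, 36 °C, gassed 95% O2/5% CO2). Compounds diluted from 1 mM water stock and added cumulatively. Readings taken 20 min after solution exchange. Result given as percent change in action potential duration.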
# Canis familiaris [2] = test: The percentage change of the duration of action potential at 75% repolarization was measured before and after the administration at 3.0 ug/mL; format: functional, Canis lupus familiaris; in short: as §1
# Canis familiaris [3] = test: Concentration required for 50% inhibition of tachycardia induced by isoproterenol (0.5ug/mL, iv) in anesthetized dog; format: functional; settings: Canis lupus familiaris, read-out: ID50 (the source's name)
# Canis familiaris [4] = test: Percentage change of the duration of action potential at 75% repolarization was measured before and after the administration at 10.0 ug/mL; format: functional, Canis lupus familiaris; in short: as §1
# Canis familiaris [5] = test: The prolongation effect of the atrial and ventricular effective refractory period was measured before and after the administration at 3 mg/kg; format: functional, Canis lupus familiaris, Cardiac atrium
# In short: (§2)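 In vivo, mongrel dogs of either sex (7–13 kg), anesthetized with pentobarbital sodium 30 mg/kg iv. Left femoral artery cannulated for arterial pressure, femoral vein for drug dosing. Effective refractory period measured before and after administration.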
# Canis familiaris [6] = test: The prolongation effect of the atrial and ventricular effective refractory period was measured before and after the administration at 0.1 mg/kg; format: functional, Canis lupus familiaris, Cardiac atrium; settings: dose 1.0 mg/kg; in the assay text read “1.0 mg/kg” for “0.1 mg/kg”; in short: as §2
# Canis familiaris [7] = test: The prolongation effect of the atrial and ventricular effective refractory period was measured before and after the administration at 0.3 mg/kg; format: functional, Canis lupus familiaris, Cardiac atrium; in short: as §2
# Canis familiaris [8] = organism: Canis familiaris; test: Maximum upstroke velocity of the compound at 0 (ug/mL) concentration; format: functional, Canis lupus familiaris
# In short: (§3)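 Purkinje fibers from right ventricle of mongrel dogs (7–11 kg, thiopental sodium 30 mg/kg iv), superfused in organ bath with Tyrode's solution (pH 7.5, 95% O2/5% CO2) at 36 °C. Compounds from 1 mM aqueous stock diluted in Tyrode's, given cumulatively. Data taken 20 min after each solution change. Means ± SD of seven experiments.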
# Canis familiaris [9] = organism: Canis familiaris; test: Action potential duration at 50% repolarization at 0.3(ug/mL) concentration; format: functional, Canis lupus familiaris; in short: as §3
# Canis familiaris [10] = organism: Canis familiaris; test: Action potential duration at 90% repolarization at 0.1(ug/mL) concentration; format: functional, Canis lupus familiaris; in short: as §3
# Canis familiaris [11] = organism: Canis familiaris; test: Action potential amplitude at 0.1(ug/mL) concentration; format: functional, Canis lupus familiaris; in short: as §3
# Canis familiaris [12] = organism: Canis familiaris; test: Action potential duration at 75% repolarization at 3(ug/mL) concentration; format: functional, Canis lupus familiaris; in short: as §3
# Canis familiaris [13] = organism: Canis familiaris; test: Action potential amplitude at 0 (ug/mL) concentration; format: functional, Canis lupus familiaris; in short: as §3
# Canis familiaris [14] = organism: Canis familiaris; test: Action potential duration at 50% repolarization at 10(ug/mL) concentration; format: functional, Canis lupus familiaris; in short: as §3
# Canis familiaris [15] = organism: Canis familiaris; test: Action potential amplitude at 0.3(ug/mL) concentration; format: functional, Canis lupus familiaris; in short: as §3
# Canis familiaris [16] = organism: Canis familiaris; test: Action potential duration at 75% repolarization at 0.1(ug/mL) concentration; format: functional, Canis lupus familiaris; in short: as §3
# Canis familiaris [17] = organism: Canis familiaris; test: Action potential duration at 90% repolarization at 3(ug/mL) concentration; format: functional, Canis lupus familiaris; in short: as §3
# Canis familiaris [18] = organism: Canis familiaris; test: Action potential amplitude at 10(ug/mL) concentration; format: functional, Canis lupus familiaris; in short: as §3
# Canis familiaris [19] = organism: Canis familiaris; test: Resting membrane potential at 0.3 (ug/mL) concentration; format: functional; settings: Canis lupus familiaris; in short: as §3
# Canis familiaris [20] = organism: Canis familiaris; test: Maximum upstroke velocity of the compound at 0.3 (ug/mL) concentration; format: functional, Canis lupus familiaris; in short: as §3
# Canis familiaris [21] = organism: Canis familiaris; test: Action potential duration at 75% repolarization at 0.3(ug/mL) concentration; format: functional, Canis lupus familiaris; in short: as §3
# Canis familiaris [22] = organism: Canis familiaris; test: Maximum upstroke velocity of the compound at 10 (ug/mL) concentration; format: functional, Canis lupus familiaris; in short: as §3
# Canis familiaris [23] = organism: Canis familiaris; test: Action potential duration at 75% repolarization at 0(ug/mL) concentration; format: functional, Canis lupus familiaris; in short: as §3
# Canis familiaris [24] = organism: Canis familiaris; test: Action potential duration at 50% repolarization at 0.1(ug/mL) concentration; format: functional, Canis lupus familiaris; in short: as §3
# Canis familiaris [25] = organism: Canis familiaris; test: Action potential amplitude at 3(ug/mL) concentration; format: functional, Canis lupus familiaris; in short: as §3
# Canis familiaris [26] = organism: Canis familiaris; test: Action potential duration at 90% repolarization at 0(ug/mL) concentration; format: functional, Canis lupus familiaris; in short: as §3
# Canis familiaris [27] = organism: Canis familiaris; test: Action potential duration at 90% repolarization at 1(ug/mL) concentration; format: functional, Canis lupus familiaris; in short: as §3
# Canis familiaris [28] = organism: Canis familiaris; test: Resting membrane potential at 0 (ug/mL) concentration; format: functional; settings: Canis lupus familiaris; in short: as §3
# Canis familiaris [29] = organism: Canis familiaris; test: Action potential amplitude at 1(ug/mL) concentration; format: functional, Canis lupus familiaris; in short: as §3
# Canis familiaris [30] = organism: Canis familiaris; test: Action potential duration at 75% repolarization at 1(ug/mL) concentration; format: functional, Canis lupus familiaris; in short: as §3
# Canis familiaris [31] = organism: Canis familiaris; test: Action potential duration at 50% repolarization at 3(ug/mL) concentration; format: functional, Canis lupus familiaris; in short: as §3
# Canis familiaris [32] = organism: Canis familiaris; test: Resting membrane potential at 1 (ug/mL) concentration; format: functional; settings: Canis lupus familiaris; in short: as §3
# Canis familiaris [33] = organism: Canis familiaris; test: Maximum upstroke velocity of the compound at 1 (ug/mL) concentration; format: functional, Canis lupus familiaris; in short: as §3
# Canis familiaris [34] = organism: Canis familiaris; test: Action potential duration at 90% repolarization at 10(ug/mL) concentration; format: functional, Canis lupus familiaris; in short: as §3
# Canis familiaris [35] = organism: Canis familiaris; test: Maximum upstroke velocity of the compound at 3 (ug/mL) concentration; format: functional, Canis lupus familiaris; in short: as §3
# Canis familiaris [36] = organism: Canis familiaris; test: Action potential duration at 75% repolarization at 10(ug/mL) concentration; format: functional, Canis lupus familiaris; in short: as §3
# Canis familiaris [37] = organism: Canis familiaris; test: Maximum upstroke velocity of the compound at 0.1 (ug/mL) concentration; format: functional, Canis lupus familiaris; in short: as §3
# Canis familiaris [38] = organism: Canis familiaris; test: Action potential duration at 50% repolarization at 1(ug/mL) concentration; format: functional, Canis lupus familiaris; in short: as §3
# Canis familiaris [39] = organism: Canis familiaris; test: Action potential duration at 50% repolarization at 0 ug/mL concentration; format: functional, Canis lupus familiaris; in short: as §3
# Canis familiaris [40] = organism: Canis familiaris; test: Resting membrane potential at 0.1 (ug/mL) concentration; format: functional; settings: Canis lupus familiaris; in short: as §3
# Canis familiaris [41] = organism: Canis familiaris; test: Action potential duration at 90% repolarization at 0.3(ug/mL) concentration; format: functional, Canis lupus familiaris; in short: as §3
# Canis familiaris [42] = organism: Canis familiaris; test: Resting membrane potential at 10 (ug/mL) concentration; format: functional; settings: Canis lupus familiaris; in short: as §3
# Canis familiaris [43] = organism: Canis familiaris; test: Resting membrane potential at 3(ug/mL) concentration; format: functional; settings: Canis lupus familiaris; in short: as §3
smiles,measurement,setting,value
Cl.Cn1c(N2CCN(CCc3ccc([N+](=O)[O-])cc3)CC2)cc(=O)n(C)c1=O,APD75,Canis familiaris [1],43%
CS(=O)(=O)O.Cn1c(N2CCN(CCCOc3ccccc3)CC2)cc(=O)n(C)c1=O,APD75,Canis familiaris [2],22%
same,ED50,Canis familiaris [3],> 5 mg/kg
same,APD75,Canis familiaris [1],7%
Cl.Cn1c(N2CCN(CCCOc3cccc(Cl)c3)CC2)cc(=O)n(C)c1=O,APD75,Canis familiaris [2],6%
same,APD75,Canis familiaris [4],7%
Cl.Cn1c(N2CCN(CCCOc3ccc(NS(C)(=O)=O)cc3)CC2)cc(=O)n(C)c1=O,APD75,Canis familiaris [2],3%
same,ERP,Canis familiaris [5],16.4%
same,ERP,Canis familiaris [6],9.3%
same,APD75,Canis familiaris [1],1%
same,ERP,Canis familiaris [7],7.1%
same,APD75,Canis familiaris [4],10%
Cl.Cn1c(NCCN(CCO)CCCc2ccc([N+](=O)[O-])cc2)cc(=O)n(C)c1=O,Max dV/dt,Canis familiaris [8],356 V s-1
same,APD50,Canis familiaris [9],315 ms
same,APD90,Canis familiaris [10],371 ms
same,APA,Canis familiaris [11],101 mV
same,APD75,Canis familiaris [12],485 ms
same,APA,Canis familiaris [13],104 mV
same,APD75,Canis familiaris [2],38%
same,APD50,Canis familiaris [14],386 ms
same,APA,Canis familiaris [15],102 mV
same,APD75,Canis familiaris [16],340 ms
same,APD90,Canis familiaris [17],533 ms
same,APA,Canis familiaris [18],107 mV
same,RMP,Canis familiaris [19],-87 mV
same,Max dV/dt,Canis familiaris [20],348 V s-1
same,APD75,Canis familiaris [21],372 ms
same,Max dV/dt,Canis familiaris [22],339 V s-1
same,APD75,Canis familiaris [23],313 ms
same,APD50,Canis familiaris [24],293 ms
same,APA,Canis familiaris [25],104 mV
same,APD90,Canis familiaris [26],344 ms
same,APD90,Canis familiaris [27],471 ms
same,RMP,Canis familiaris [28],-88 mV
same,APD75,Canis familiaris [1],22%
same,APA,Canis familiaris [29],103 mV
same,APD75,Canis familiaris [30],428 ms
same,APD50,Canis familiaris [31],369 ms
same,RMP,Canis familiaris [32],-87 mV
same,Max dV/dt,Canis familiaris [33],344 V s-1
same,APD90,Canis familiaris [34],584 ms
same,Max dV/dt,Canis familiaris [35],341 V s-1
same,APD75,Canis familiaris [36],529 ms
same,Max dV/dt,Canis familiaris [37],351 V s-1
same,APD50,Canis familiaris [38],349 ms
same,APD50,Canis familiaris [39],266 ms
same,RMP,Canis familiaris [40],-85 mV
same,APD90,Canis familiaris [41],409 ms
same,RMP,Canis familiaris [42],-90 mV
same,RMP,Canis familiaris [43],-87 mV
CCN(CC)CCNC(=O)c1ccc(NS(C)(=O)=O)cc1 [SEMATILIDE],APD75,Canis familiaris [2],29%
same,APD75,Canis familiaris [1],19%
Cl.Cn1c(N2CCN(CCCOc3ccc(F)cc3)CC2)cc(=O)n(C)c1=O,APD75,Canis familiaris [2],13%
same,ERP,Canis familiaris [5],11.8%
same,ERP,Canis familiaris [6],5.9%
same,APD75,Canis familiaris [1],9%
same,ERP,Canis familiaris [7],5.9%
